# Tests used:
# [1] = Liver microsomal stability, human; format: in vitro ADME; conditions: liver microsomes
# In short: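 Test compound at 1 µM was incubated for 30 min with liver microsomes at 1 mg/ml (human, rat or mouse). Result is percent of parent compound remaining.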
# [2] = target: T1, CYP450 1A2 (Homo sapiens, UniProt P05177); test: CYP450 inhibition, recombinant isoform; format: in vitro ADME
# T1 sequence (P05177 1-516): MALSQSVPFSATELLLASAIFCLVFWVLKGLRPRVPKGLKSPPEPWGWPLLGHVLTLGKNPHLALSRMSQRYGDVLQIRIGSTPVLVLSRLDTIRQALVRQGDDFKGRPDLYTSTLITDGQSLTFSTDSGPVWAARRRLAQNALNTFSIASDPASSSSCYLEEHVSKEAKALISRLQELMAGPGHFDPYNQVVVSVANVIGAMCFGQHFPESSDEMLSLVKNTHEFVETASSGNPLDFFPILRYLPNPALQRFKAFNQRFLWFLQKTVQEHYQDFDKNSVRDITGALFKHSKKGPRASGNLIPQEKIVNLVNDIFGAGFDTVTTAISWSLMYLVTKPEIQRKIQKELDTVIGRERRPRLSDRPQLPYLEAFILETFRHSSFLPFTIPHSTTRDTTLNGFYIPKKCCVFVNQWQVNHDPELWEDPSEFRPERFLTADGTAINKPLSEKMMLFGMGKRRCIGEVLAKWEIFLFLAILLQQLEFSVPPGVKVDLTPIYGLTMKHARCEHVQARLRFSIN
# In short: (§1)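 Recombinant human CYP450 isoforms were incubated with isoform-specific probe substrates; for CYP3A4 these were midazolam and testosterone. Inhibition was quantified by LC-MS/MS analysis of probe-substrate turnover.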
# [3] = target: CYP450 2D6 (Homo sapiens, UniProt P10635); test: CYP450 inhibition, recombinant isoform; format: in vitro ADME
# CYP450 2D6, sequence (P10635 whole entry, canonical isoform): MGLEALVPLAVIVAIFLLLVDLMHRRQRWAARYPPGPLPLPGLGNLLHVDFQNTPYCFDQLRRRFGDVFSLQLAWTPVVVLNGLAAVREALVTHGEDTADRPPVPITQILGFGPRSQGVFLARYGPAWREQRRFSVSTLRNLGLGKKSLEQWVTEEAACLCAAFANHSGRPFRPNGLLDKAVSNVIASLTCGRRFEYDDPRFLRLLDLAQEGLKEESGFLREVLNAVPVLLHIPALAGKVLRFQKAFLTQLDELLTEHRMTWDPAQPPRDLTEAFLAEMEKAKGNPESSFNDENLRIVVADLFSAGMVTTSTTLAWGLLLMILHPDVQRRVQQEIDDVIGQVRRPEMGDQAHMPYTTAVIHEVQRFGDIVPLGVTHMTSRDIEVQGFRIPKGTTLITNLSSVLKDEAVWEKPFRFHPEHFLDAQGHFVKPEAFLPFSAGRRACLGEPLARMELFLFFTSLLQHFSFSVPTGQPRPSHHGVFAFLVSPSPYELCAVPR
# In short: as §1
# [4] = target: adenosine A3 (Homo sapiens, UniProt P0DMS8); test: CEREP off-target radioligand binding panel; conditions: read-out: inhibition of ligand binding
# adenosine A3, sequence (P0DMS8 whole entry): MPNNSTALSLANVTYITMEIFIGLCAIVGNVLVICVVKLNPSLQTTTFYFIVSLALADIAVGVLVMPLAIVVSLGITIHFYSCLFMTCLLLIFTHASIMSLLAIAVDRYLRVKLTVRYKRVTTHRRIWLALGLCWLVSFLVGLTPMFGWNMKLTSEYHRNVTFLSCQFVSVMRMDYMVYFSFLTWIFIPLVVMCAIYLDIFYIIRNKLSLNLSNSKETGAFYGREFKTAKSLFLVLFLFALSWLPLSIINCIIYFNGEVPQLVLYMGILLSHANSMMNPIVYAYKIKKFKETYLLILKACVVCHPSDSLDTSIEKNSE
# In short: (§2)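 CEREP secondary-pharmacology panel of 55 receptors, transporters and ion channels. Test compound at 10 µM was assessed for inhibition of binding of a radiolabelled reference ligand specific to each target. Result is percent inhibition of ligand binding.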
# [5] = target: μ opioid receptors (Homo sapiens, UniProt P35372); test: CEREP off-target radioligand binding panel; conditions: read-out: inhibition of ligand binding
# μ opioid receptors, sequence (P35372 whole entry): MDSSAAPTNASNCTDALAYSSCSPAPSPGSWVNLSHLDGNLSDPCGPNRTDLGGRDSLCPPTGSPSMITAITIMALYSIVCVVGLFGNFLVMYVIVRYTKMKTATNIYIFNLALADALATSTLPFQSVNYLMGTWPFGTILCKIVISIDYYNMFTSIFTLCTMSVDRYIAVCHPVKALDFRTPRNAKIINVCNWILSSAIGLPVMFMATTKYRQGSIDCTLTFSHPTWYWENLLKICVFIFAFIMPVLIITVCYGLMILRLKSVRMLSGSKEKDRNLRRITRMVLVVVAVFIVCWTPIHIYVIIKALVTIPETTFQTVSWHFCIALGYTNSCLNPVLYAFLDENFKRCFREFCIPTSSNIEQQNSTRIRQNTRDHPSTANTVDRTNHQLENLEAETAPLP
# In short: as §2
# [6] = test system: sodium channel (Site 2); test: CEREP off-target radioligand binding panel; conditions: 10 µM
# In short: as §2
# [7] = Single-dose i.v./po PK in male Sprague-Dawley rats; format: in vivo, rat
# In short: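 Sprague-Dawley rats received a single i.v. dose of 1 mg/kg (n = 13) or an oral dose of 5 mg/kg (n = 3). Plasma was sampled at 5 min (i.v. only), 15 and 30 min, 1, 2, 4, 8 and 12 h, and 24 and 48 h (po only). Oral bioavailability came from i.v./po comparison; fabs came from kinetic analysis.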
# [8] = test system: Aβ42 and Aβ40 levels in plasma and brain; test: Acute single-dose time course efficacy in C57BL/6J mice; format: in vivo, mouse
# [9] = test system: Aβ42, Aβ40, Aβ38 in plasma and brain extracts; test: Chronic 3-mo efficacy in PSAPP transgenic mice; format: in vivo, mouse; conditions: 25 mg/kg/d po
# In short: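 Female PSAPP (APPswe/PSEN1dE9) mice and wild-type C57BL/6J controls, 9–10 per group, housed at 22°C on a 12:12 h light cycle. Treatment began at 90 or 180 d of age: vehicle (80% PEG 400, 20% water, 0.1% Tween 20) or test compound 25 mg/kg/d by oral gavage for 3 mo. Brain Aβ peptides were then measured.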
# [10] = test system: cerebral amyloidosis; test: Immunohistochemistry of amyloid deposition; format: in vivo, mouse; conditions: 25 mg/kg/d, 3 mo
# In short: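 Female PSAPP mice began treatment at 90 or 180 d of age with vehicle (PEG 400/water/Tween 20) or test compound 25 mg/kg/d by oral gavage for 3 mo. Cerebral amyloid deposition in cortex and hippocampus was assessed by immunohistochemistry with anti-Aβ mAb 3D6, alongside Iba1 staining for microgliosis.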
# [11] = Necropsy, histopathology and weight gain in chronically treated PSAPP mice; format: in vivo, mouse; conditions: chronic 25 mg/kg/d, 3 mo
# In short: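 Female PSAPP mice, 9–10 per group, were dosed with vehicle (PEG 400/water/Tween 20) or test compound 25 mg/kg/d by oral gavage for 3 mo. Body weight was recorded three times weekly to monitor weight gain. Necropsy and histopathology followed the treatment period.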
# [12] = test system: Aβ38, Aβ40, Aβ42 in plasma; test: Acute single-dose escalation and time course efficacy in NHPs; format: in vivo, cynomolgus macaque
# In short: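 Cynomolgus macaques, two male and two female. Escalation phase: single nasogastric doses of 0, 10, 30, 100 and 200 mg/kg, with blood taken 4 h post-dose. Repeat phase: 200 mg/kg for 2 d, then 100 mg/kg for 5 d, with blood on days 1 and 7 at predose and 1, 2, 4, 8 and 24 h. K3EDTA plasma was stored at ≤ −60°C. Aβ38/40/42 were measured by MSD multiplex assay.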
# [13] = GLP in vitro micronucleus evaluation; format: cell-based; conditions: data not shown
# [14] = GLP 28-d repeat-dose toxicity and in vivo micronucleus study in rats; set-up: species or system rat
# [15] = test system: Pig-a mutant RBCs and RETs; test: GLP 28-d in vivo Pig-a gene mutation study in rats; set-up: species or system rat; conditions: 28 d, 6, 20, 60 mg/kg/d (males), 3, 10, 30 mg/kg/d (females)
# In short: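 GLP study in male and female Sprague-Dawley rats, n = 5 per dose per sex. Test compound in 15% Labrasol:85% water was given by oral gavage for 28 d at 0, 6, 20 or 60 mg/kg/d (males) or 0, 3, 10 or 30 mg/kg/d (females). Peripheral blood was then analysed by flow cytometry for % reticulocytes, mutant-phenotype RBC frequency and mutant-phenotype RET frequency.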
# [16] = single oral dose 5 mg/kg, 6–12 h after administration
# [17] = PSAPP mice treated from 3 mo of age (prophylactic)
# [18] = PSAPP mice treated from 6 mo of age (disease-modifying)
smiles,measurement,setting,value
"COc1nc(-c2cc(C)c(N[C@@H](C)c3cc(F)cc(F)c3)nn2)ccc1-n1cnc(C)c1 [Compound 2, (S)-N-(1-(3,5-difluorophenyl)ethyl)-6-(6-methoxy-5-(4-methyl-1H-imidazol-1-yl)pyridin-2-yl)-4-methylpyridazin-3-amine]","remaining at 0.5 h, 1 µM",[1],71%
same,IC50,[2],12 µM
same,IC50,[3],11 µM
same,inhibition at 10 µM,[4],> 50%
same,inhibition at 10 µM,[5],> 50%
same,inhibition of ligand binding,[6],Greater than 50%
same,CL as percent of reported hepatic blood flow,[7]; hepatic blood flow 75 ml/min/kg,< 10%
same,fraction of dose absorbed from intestinal lumen (fabs),[7]; kinetic analysis,~90%
same,clearance,"[7]; male, Sprague-Dawley, rat, plasma, iv, 1 mg/kg, CL",6 mL/min/kg
same,reduction of brain Aβ42 levels,[8]; [16],~50%
same,reduction of plasma Aβ42 levels,[8]; [16],~70%
same,duration of appreciable lowering of brain Aβ42 peptide levels,[8]; single oral dose 10 mg/kg,~24 h
same,reduction of Aβ42 levels in brain at peak reduction,[8]; single oral dose 10 mg/kg,> 70%
same,reduction of Aβ42 levels in plasma at peak reduction,[8]; single oral dose 10 mg/kg,> 90%
same,time of maximal reduction of Aβ42 levels in plasma,[8]; single oral dose 5 or 10 mg/kg,1 h
same,"reduction of brain Aβ42, detergent-insoluble (formic acid) extract",[9]; [17],54%
same,"reduction of brain Aβ42, detergent-soluble (RIPA buffer) extract",[9]; [17],44%
same,"reduction of brain Aβ42, detergent-insoluble (formic acid) extract",[9]; [18],39%
same,"reduction of brain Aβ42, detergent-soluble (RIPA buffer) extract",[9]; [18],45%
same,"attenuation of cerebral amyloidosis (mAb 3D6), cortex and hippocampus","[10]; 6-mo-old PSAPP mice (prophylactic group), P < 0.01",greater than twofold
same,"cerebral amyloidosis (mAb 3D6), cortex and hippocampus, vs vehicle","[10]; 9-mo-old PSAPP mice (disease-modifying group), P < 0.03",statistically significant decrease
same,full-body necropsy and histopathology,[11],no overt evidence of toxicity
same,weight gain,[11]; data not shown,no significant effect on weight gain
same,effect on levels of Aβ38 in plasma,[12],did not affect
same,sustained lowering of plasma Aβ42 and Aβ40 peptides,"[12]; 200 mg/kg, day 1 of repeat-dosing phase, for over 24 h",~70%
same,GLP in vitro micronucleus evaluation,[13],negative
same,safety margin based on comparison of systemic exposures,[14]; AUC at rat NOAEL vs predicted human AUC at 100 mg,more than 130 fold
same,AUC,"[14]; male, rat, in vivo, 60 mg/kg",586 µg·h/mL
same,NOAEL at 28 d,"[14]; rat, in vivo",60 mg/kg
same,GLP 28-d repeat-dose toxicity and in vivo micronucleus study,"[14]; rats, data not shown",negative
same,in vivo mutagenicity (Pig-a mutant RBCs and RETs),[15],negative
